Measurements gathered from unrelated publications.
Lines come from different studies, so protocols differ.
Target: Rho-associated protein kinase 1 (ROCK1, Homo sapiens, UniProt Q13464)

Cc1c(C(=O)O)cc(-c2ccc(C3CCNCC3)cc2)c2ccc(-c3ccc(C(F)(F)F)cc3)cc12  remaining binding (binding, competition with immobilised ligand; 1 µM): 100%
CN(c1nccc(-c2cnn3ncccc23)n1)C1CC1  remaining binding (binding; 1 µM): 100%
CCCOc1ccc([C@H]2[C@H](C(=O)O)[C@@H](c3ccc4c(c3)OCO4)CN2CC(=O)Nc2c(CC)cccc2CC)cc1  remaining binding (cell-free assay, competition with immobilised ligand; 1 µM): 65%
O=C(NCCCN1CCOCC1)c1ccc(Nc2nccc(-c3cc4ccccc4s3)n2)cc1  remaining binding (binding, competition with immobilised ligand; 1 µM): 54%
C[C@@H](c1ccc(-n2cnc3c(N)ncnc32)cc1)N1CCc2nn(C)c(Cc3ccccc3)c2C1=O  remaining binding (binding, competition with immobilised ligand; 0.1 µM): 85%
CN(CCCC(F)(F)F)c1nccc(-c2cnn3ncccc23)n1  remaining binding (binding; 1 µM): 100%
CC(C)CC(=O)N1CCc2nc(-c3ccc(Br)cc3)nc(N(C)Cc3ccccc3)c2C1  remaining binding (cell-free assay, competition with immobilised ligand; 0.1 µM): 78%
C=CC(=O)N1CCC(C(=O)NCC(=O)N2CCN(c3nc(-c4cnc(N)nc4C(F)F)nc(N4CCOCC4)n3)CC2)CC1  remaining binding (binding, competition with immobilised ligand; 1 µM): 100%
CCC(=N\O)/C(C)=C/c1ccc(F)cc1  remaining binding (cell-free assay, competition with immobilised ligand; 1 µM): 100%
CN(C)c1nccc(-c2cnc3ncccn23)n1  remaining binding (binding; 1 µM): 74%
CNC(=O)[C@@H]1CC[C@@H](n2c(-c3ccc4cnccc4c3)nc3ccc(C(=O)NCc4cccc(C(N)=O)c4)cc32)C1  remaining binding (binding, competition with immobilised ligand; 1 µM): 100%
N#Cc1ccc(Nc2ccc3[nH]c(=O)[nH]c3c2)c(Cl)c1  remaining binding (cell-free assay, competition with immobilised ligand; 1 µM): 100%
O=C(NCC1CCOCC1)c1n[nH]cc1NC(=O)c1c(F)cccc1F  remaining binding (binding, competition with immobilised ligand; 1 µM): 83%
COc1cnc(Nc2cccc(S(N)(=O)=O)c2)nc1N1CCN(c2ccccc2)CC1  remaining binding (binding, competition with immobilised ligand; 1 µM): 78%
O=C(c1ccc(Nc2ncc(Cl)c(-c3ccc(Cl)s3)n2)cc1)N1CCC(N2CCCC2)CC1  remaining binding (binding, competition with immobilised ligand; 1 µM): 4.9%
C[C@H](c1ccc(F)cc1)N(Cc1cccc(C(=O)O)c1)C(=O)c1cnc2ccccc2c1  remaining binding (cell-free assay, competition with immobilised ligand; 1 µM): 100%
CC1CCCN1c1nccc(-c2cnn3ncccc23)n1 (stereo not shown)  remaining binding (binding; 1 µM): 100%
CCN1CCN(Cc2ccc(C(=O)Nc3ccc(C)c(Oc4ccc5c(c4)CC(=O)N5)c3)cc2C(F)(F)F)CC1  remaining binding (binding, competition with immobilised ligand; 1 µM): 69%
C[C@@H]1CCN(c2nccc(-c3cnn4ncccc34)n2)C1  remaining binding (binding; 1 µM): 86%
O=C(c1ccc(Nc2nccc(-c3cc4ccccc4s3)n2)cc1)N1CCC(N2CCCC2)CC1  remaining binding (binding, competition with immobilised ligand; 1 µM): 7.4%
N[C@H]1CCN(c2nccc(-c3cnn4ncccc34)n2)C1  remaining binding (binding; 1 µM): 73%
CS(=O)(=O)N1CCCC(NC(=O)[C@H](CCC2CCCCC2)NC(=O)c2ccc(CNC(=O)c3cnc4ccccn34)cc2)C1 (stereo partly shown)  remaining binding (cell-free assay, competition with immobilised ligand; 0.1 µM): 100%
